ChEMBL document CHEMBL1121744, “Synthesis and antihypertensive activity of a series of 8-substituted 1-oxa-3,8-diazaspiro[4.5]decan-2-ones” (J Med Chem, 1981)
Values belong to the compound of their own block, whether it stands above or below them. Calls of active or inactive are those of the source. The rule behind the calls is not given here.

How the values were obtained:
[1] = biological target: T1, Adrenergic receptor alpha-2 (Rattus norvegicus, UniProt P22086+P19328+P22909); experiment: Antagonistic potency of compound for Alpha-2 adrenergic receptor; assay type: functional
T1 sequence (P22086 whole entry): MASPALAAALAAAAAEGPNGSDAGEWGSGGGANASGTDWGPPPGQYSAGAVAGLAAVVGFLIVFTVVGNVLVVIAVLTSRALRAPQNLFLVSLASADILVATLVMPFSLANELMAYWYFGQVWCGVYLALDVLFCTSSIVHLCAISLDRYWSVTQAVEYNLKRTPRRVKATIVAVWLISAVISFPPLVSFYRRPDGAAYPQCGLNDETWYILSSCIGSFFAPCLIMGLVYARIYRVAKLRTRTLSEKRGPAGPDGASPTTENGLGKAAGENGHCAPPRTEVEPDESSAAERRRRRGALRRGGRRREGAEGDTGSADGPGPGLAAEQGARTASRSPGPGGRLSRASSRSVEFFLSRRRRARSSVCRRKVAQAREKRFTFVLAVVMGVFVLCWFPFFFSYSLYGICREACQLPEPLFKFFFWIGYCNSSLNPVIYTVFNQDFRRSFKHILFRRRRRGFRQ
T1 sequence (P19328 whole entry): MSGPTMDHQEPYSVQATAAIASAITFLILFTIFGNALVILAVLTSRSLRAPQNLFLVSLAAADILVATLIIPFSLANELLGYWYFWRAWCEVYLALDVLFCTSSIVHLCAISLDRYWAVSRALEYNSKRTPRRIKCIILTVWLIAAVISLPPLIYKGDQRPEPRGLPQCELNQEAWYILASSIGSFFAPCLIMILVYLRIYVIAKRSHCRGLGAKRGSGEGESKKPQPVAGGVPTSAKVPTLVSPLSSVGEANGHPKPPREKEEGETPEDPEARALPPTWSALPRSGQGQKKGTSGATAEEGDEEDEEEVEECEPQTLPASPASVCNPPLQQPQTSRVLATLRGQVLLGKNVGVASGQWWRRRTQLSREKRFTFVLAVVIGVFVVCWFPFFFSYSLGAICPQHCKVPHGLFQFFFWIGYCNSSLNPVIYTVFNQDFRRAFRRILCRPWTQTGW
T1 sequence (P22909 whole entry): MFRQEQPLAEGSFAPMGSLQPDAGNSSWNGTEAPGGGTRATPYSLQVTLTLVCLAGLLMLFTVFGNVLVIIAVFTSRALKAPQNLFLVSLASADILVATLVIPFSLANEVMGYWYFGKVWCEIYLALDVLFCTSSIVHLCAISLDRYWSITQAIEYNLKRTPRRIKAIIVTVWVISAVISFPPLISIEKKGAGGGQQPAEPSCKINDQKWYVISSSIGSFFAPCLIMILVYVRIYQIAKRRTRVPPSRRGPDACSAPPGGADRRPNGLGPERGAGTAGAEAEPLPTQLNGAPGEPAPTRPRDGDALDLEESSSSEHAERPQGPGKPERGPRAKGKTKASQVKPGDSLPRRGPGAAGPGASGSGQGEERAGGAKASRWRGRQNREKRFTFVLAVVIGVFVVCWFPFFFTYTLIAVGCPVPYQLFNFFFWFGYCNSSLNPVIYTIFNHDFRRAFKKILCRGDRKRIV

Canis familiaris [2] = experiment: Change in mean arterial pressure in anesthetized dogs for a dose of 1 mg/kg; assay type: functional, Canis lupus familiaris, Artery
In short: (§1)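 Dogs anesthetized with sodium pentobarbital (35 mg/kg iv), femoral artery cannulated for pressure, ECG-triggered heart rate, femoral vein for dosing. Rising iv doses were given 90 min apart, and each dose is the full dose, not cumulative. Value is the maximal mean arterial pressure change 10–15 min after each dose, two dogs per compound, ±3 mmHg. Saline served as control.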

Canis familiaris [3] = experiment: Change in mean arterial pressure in anesthetized dogs for a dose of 10 mg/kg; assay type: functional, Canis lupus familiaris, Artery; in short: as §1
Canis familiaris [4] = experiment: Percent inhibition of the pressor responses to 1 ug/kg iv Epinephrine in pentobarbital-anesthetized dogs for a dose of 0.1 mg/kg; assay type: functional; details: Canis lupus familiaris
In short: (§2)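 Dogs anesthetized with sodium pentobarbital 35 mg/kg iv; femoral artery cannulated for blood pressure, femoral vein for dosing. Epinephrine 1 μg/kg iv given at about 10-min intervals before and after increasing test doses. Test doses given iv at 90-min intervals. Result is per cent inhibition of the pressor response.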

Canis familiaris [5] = experiment: Percent inhibition of the pressor responses to 1 ug/kg iv Epinephrine in pentobarbital-anesthetized dogs for a dose of 10 mg/kg; assay type: functional; details: Canis lupus familiaris; in short: as §2
Canis familiaris [6] = experiment: Percent inhibition of the pressor responses to 7.5 ug/kg iv phenylephrine in pentobarbital-anesthetized dogs for a dose of 10 mg/kg; assay type: functional; details: Canis lupus familiaris
In short: (§3)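 Pentobarbital-anesthetized dogs (35 mg/kg iv) with femoral arterial pressure recording. Epinephrine (1 μg/kg), norepinephrine (0.75 μg/kg) and phenylephrine (7.5 μg/kg) iv challenges were given about every 10 min before and after rising iv test doses, which were spaced 90 min apart. Value is % inhibition of the pressor response.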

Rattus norvegicus [7] = experiment: The antihypertensive activity as percentage fall in systolic blood pressure in spontaneously hypertensive rats after a period of 1 hr for a dose of […]; assay type: functional, Artery
In short: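 Male Okamoto-Aoki SHR, trained, in groups of four matched for systolic pressure, with a concurrent vehicle control group. Oral dosing on two consecutive mornings, in water as solution or suspension at 0.1 mL/10 g. On day 2 rats were restrained at 30.0 ± 1.0 °C. Tail-cuff systolic pressure, four traces per rat, read at each hour. Per cent fall versus control; 1-tail t test, p ≤ 0.05.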

Rattus norvegicus [8] = experiment: The antihypertensive activity as percentage fall in systolic blood pressure in spontaneously hypertensive rats after a period of 4 hr for a dose of 50 mg/kg po
Canis familiaris [9] = experiment: Percent inhibition of the pressor responses to 0.75 ug/kg iv norepinephrine in pentobarbital-anesthetized dogs for a dose of 1 mg/kg; assay type: functional; details: Canis lupus familiaris; in short: as §3
Canis familiaris [10] = experiment: Change in mean arterial pressure in anesthetized dogs for a dose of 0.01 mg/kg; assay type: functional, Canis lupus familiaris, Artery; in short: as §1
Canis familiaris [11] = experiment: Change in mean arterial pressure in anesthetized dogs for a dose of 0.316 mg/kg; assay type: functional, Canis lupus familiaris, Artery; in short: as §1
Canis familiaris [12] = experiment: Change in mean arterial pressure in anesthetized dogs for a dose of 3.16 mg/kg; assay type: functional, Canis lupus familiaris, Artery; in short: as §1
Canis familiaris [13] = experiment: Percent inhibition of the pressor responses to 0.75 ug/kg iv norepinephrine in pentobarbital-anesthetized dogs for a dose of 3.16 mg/kg; assay type: functional; details: Canis lupus familiaris; in short: as §3
Rattus norvegicus [14] = experiment: The antihypertensive activity as percentage fall in systolic blood pressure in spontaneously hypertensive rats after a period of 1 hr for a dose of 25 mg/kg po; assay type: functional, Artery
In short: (§4)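 Male Okamoto-Aoki SHR, trained, in groups of four matched for mean systolic pressure; one group per run received water vehicle. Oral dosing in water (0.1 mL per 10 g) on two consecutive mornings. After the day-2 dose, rats were restrained at 30.0 ± 1.0 °C. Systolic pressure was read by tail cuff (inflated to 300 mmHg, first pulse) at 1–4 h. % fall is versus the untreated control group, by 1-tail t test (p ≤ 0.05).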

Rattus norvegicus [15] = experiment: The antihypertensive activity as percentage fall in systolic blood pressure in spontaneously hypertensive rats after a period of 3 hr for a dose of 25 mg/kg po; assay type: functional, Artery; in short: as §4
Rattus norvegicus [16] = experiment: The antihypertensive activity as percentage fall in systolic blood pressure in spontaneously hypertensive rats after a period of 4 hr for a dose of 25 mg/kg po; NS=Not significant; assay type: functional, organism-based; set-up: dose 25 mg/kg; details: Artery; in short: as §4

Compound: O=C1NCC2(CCN(CCc3c[nH]c4ccccc34)CC2)O1
- pA2 [1]: < 5
- MAP (Canis familiaris [2]): -11 mmHg
- MAP (Canis familiaris [3]): -6 mmHg
- inhibition in vivo at 0.1 mg/kg (Canis familiaris [4]): > 100%
- inhibition in vivo at 10 mg/kg (Canis familiaris [5]): 97%
- inhibition in vivo at 10 mg/kg (Canis familiaris [6]): 100%
- Decrease in blood pressure (Rattus norvegicus [7]): 14%
- Decrease in blood pressure (Rattus norvegicus [8]): 11%

- pA2 [1]: 6.4
Compound: CN1CC2(CCN(CC(O)C3COc4ccccc4O3)CC2)OC1=O (stereo not drawn)
- inhibition in vivo at 1 mg/kg (Canis familiaris [9]): 60%
- MAP (Canis familiaris [10]): 4 mmHg
- MAP (Canis familiaris [11]): 0 mmHg
- MAP (Canis familiaris [2]): -13 mmHg
- MAP (Canis familiaris [12]): -18 mmHg
- inhibition in vivo at 3.16 mg/kg (Canis familiaris [13]): 69%
- Decrease in blood pressure (Rattus norvegicus [14]): 27%
- Decrease in blood pressure (Rattus norvegicus [15]): 15%
- Decrease in blood pressure (Rattus norvegicus [16]): inactive
